The results in this text go back to ChEMBL document CHEMBL4145626, “Chemical Constituents of Apios americana Tubers and Their Inhibitory Activities on Nitric Oxide Production in Lipopolysaccharide-Stimulated RAW 264.7 Macrophages” (J Nat Prod, 2018).

For this assay, the system named is RAW264.7. In words: Inhibition of LPS-induced nitric oxide production in mouse RAW264.7 cells pretreated for 1 hr followed by LPS-stimulation and measured after 24 hrs by Griess assay. The class given is functional, cell-based. Summed up:
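RAW 264.7 macrophages seeded at 0.9 × 10^5 cells/mL and grown 24 h; pretreated with compound 1 h, then stimulated with LPS (1 μg/mL) for 24 h. Accumulated nitrite in medium measured with Griess reagent as NO indicator. IC50 = concentration giving 50% decrease in NO production; means of three independent experiments. NIL (10 μM) as positive control; MTT viability assay run in parallel.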
Consider `COc1cc(O)cc2occ(-c3ccc(O)cc3)c(=O)c12`, for which the IC50 was over 1 µM.

Consider `O=c1c2c(O)cc(O)cc2oc2oc3cc(O)ccc3c12`, for which the IC50 is over 1 µM.

Regarding `COc1cc(O[C@@H]2O[C@H](CO)[C@@H](O)[C@H](O)[C@H]2O)cc2occ(-c3ccc(O[C@@H]4O[C@H](CO)[C@@H](O)[C@H](O)[C@H]4O)cc3O)c(=O)c12`, the IC50 was 0.42 µM.

Consider `COc1cc(O[C@@H]2O[C@H](CO)[C@@H](O)[C@H](O)[C@H]2O)cc2occ(-c3ccc(O)cc3)c(=O)c12`, for which the IC50 is over 1 µM.

In the case of `O=c1c(-c2ccc(O[C@@H]3O[C@H](CO)[C@@H](O)[C@H](O)[C@H]3O)cc2O)coc2cc(O)cc(O)c12`, the IC50 is over 1 µM.

For `O=c1c(-c2ccc(O)cc2O)coc2cc(O[C@@H]3O[C@H](CO[C@@H]4O[C@H](CO)[C@@H](O)[C@H](O)[C@H]4O)[C@@H](O)[C@H](O)[C@H]3O)cc(O)c12`, the IC50 is 0.6 µM.

In the case of `O=c1c(-c2ccc(O)cc2)coc2cc(O[C@@H]3O[C@H](CO[C@@H]4O[C@H](CO)[C@@H](O)[C@H](O)[C@H]4O)[C@@H](O)[C@H](O)[C@H]3O)cc(O)c12`, the IC50 was over 1 µM.

As for `COc1cc(-c2coc3cc(O)cc(OC)c3c2=O)ccc1O`, the IC50 is over 1 µM.

For the compound `COc1cc(O)cc2c1C(=O)[C@]1(O)c3ccc(O)cc3O[C@@H]1O2`, the IC50 amounted to 0.38 µM.

Regarding `O=c1c(-c2ccc(O[C@@H]3O[C@H](CO)[C@@H](O)[C@H](O)[C@H]3O)cc2O)coc2cc(O[C@@H]3O[C@H](CO)[C@@H](O)[C@H](O)[C@H]3O)cc(O)c12`, the IC50 was determined as 0.71 µM.

For the compound `O=c1c(-c2ccc(O)cc2)coc2cc(O[C@@H]3O[C@H](CO[C@@H]4O[C@H](CO[C@@H]5O[C@H](CO)[C@@H](O)[C@H](O)[C@H]5O)[C@@H](O)[C@H](O)[C@H]4O)[C@@H](O)[C@H](O)[C@H]3O)cc(O)c12`, the IC50 is over 1 µM.

Consider `COc1cc(-c2coc3cc(O[C@@H]4O[C@H](CO)[C@@H](O)[C@H](O)[C@H]4O)cc(OC)c3c2=O)ccc1O`, for which the IC50 is over 1 µM.

Take `COc1cc(O)cc2occ(-c3ccc(O)cc3O)c(=O)c12`: the IC50 came to 0.6 µM.

For `COc1cc(O)cc2occ(-c3ccc(O[C@@H]4O[C@H](CO)[C@@H](O)[C@H](O)[C@H]4O)cc3O)c(=O)c12`, the IC50 amounted to 0.47 µM.

For `COc1cc(O[C@@H]2O[C@H](CO)[C@@H](O)[C@H](O)[C@H]2O)cc2occ(-c3ccc(O)cc3O)c(=O)c12`, the IC50 is over 1 µM.

On to `O=c1c(-c2ccc(O)cc2O)coc2cc(O[C@@H]3O[C@H](CO)[C@@H](O)[C@H](O)[C@H]3O)cc(O)c12`, for which the concentration for half-maximal inhibition (IC50) was over 1 µM.

With `O=c1c(-c2ccc(O)cc2O)coc2cc(O)cc(O)c12`, the 50% inhibitory concentration (IC50) was over 1 µM.

On to `NC(=O)NC1NC(=O)NC1=O` (stereo unspecified) [ALLANTOIN], for which the IC50 stood at 0.5 µM.

With `O=c1c(-c2ccc(O)cc2)coc2cc(O)cc(O)c12` [GENISTEIN], the IC50 was over 1 µM.

Take `O=c1c(-c2ccc(O)cc2)coc2cc(O[C@@H]3O[C@H](CO)[C@@H](O)[C@H](O)[C@H]3O)cc(O)c12` [GENISTIN]: the IC50 was over 1 µM.

Regarding `CC(=N)NCCCC[C@H](N)C(=O)O` [L-NIL], the IC50 was determined as 1.55 µM.
